Measurements gathered from unrelated publications.
Protocols differ between the studies behind these lines.
MAP2K5: Dual specificity mitogen-activated protein kinase kinase 5 (MAP2K5, Homo sapiens, UniProt Q13163)

For `COc1ncccc1-c1cnn2ccc(N3CCN(C(=O)OC(C)C)CC3)nc12`, the remaining binding was 93% (Peripheral plasma membrane protein CASK (CASK, Homo sapiens, UniProt O14936); binding; competition with immobilised ligand; 1 µM).
The ΔTm of `CO[C@H]1/C=C/O[C@@]2(C)Oc3c(C)c(O)c4c(O)c(c(/C=N/N5CCN(C6CCCC6)CC5)c(O)c4c3C2=O)NC(=O)/C(C)=C\C=C\[C@H](C)[C@H](O)[C@@H](C)[C@@H](O)[C@@H](C)[C@H](OC(C)=O)[C@@H]1C` is reported as over 1.5 °C (dppA (Mycobacterium tuberculosis, UniProt I6X811); thermal stability; 100 µM).
`CCN(CC)CCCC[C@H](NC(=O)[C@H](CC(C)C)NC(=O)[C@H](C)NC(=O)[C@H](Cc1ccccc1)NC(=O)c1ccc(C(C)(C)C)cc1)C(=O)N[C@@H](CO)C(=O)OC` has a remaining binding of 84% (Melanocortin receptor 4 (MC4R, Homo sapiens, UniProt P32245); ligand displacement; radioligand; 10 µM).
For `CN1CC[C@@]2(C)c3cc(OC(=O)Nc4ccccc4)ccc3N(C)[C@@H]12`, the inhibition was 6.5% (Muscarinic acetylcholine receptor M5 (CHRM5, Homo sapiens, UniProt P08912); ligand displacement; radioligand; 10 µM).
With `C#Cc1n[nH]c2c(-c3cn(C(C)c4ccccn4)c(=O)[nH]c3=O)cc(F)cc12` (centres unmarked) the inhibition was 3.8% (Fibroblast growth factor receptor 1 (FGFR1, Homo sapiens, UniProt P11362); enzyme activity; inhibitor; 1 µM).
`Nc1ncc(-c2nc(N3CCOCC3)nc(N3CCOCC3)n2)c(C(F)F)n1` has a remaining binding of 39% (MAP2K5; binding; competition with immobilised ligand; 10 µM).
`Cc1nn(C)cc1-c1nc2c(N3CCN(Cc4ccc(Cl)cc4)CC3)c(Cl)cnc2[nH]1` gave a remaining binding of 58% (MAP2K5; binding; competition with immobilised ligand; 1 µM).
With `Sc1ncnc2nc[nH]c12` the remaining activity was 49% (Replicase polyprotein 1a, main protease (Severe acute respiratory syndrome-related coronavirus, UniProt P0C6U8); enzyme activity; inhibitor; 200 µM).
